Measurements as given in ChEMBL document CHEMBL3351346, “Design, synthesis, structure-function relationship, bioconversion, and pharmacokinetic evaluation of ertapenem prodrugs” (J Med Chem, 2014).

Legend:
[1] = Stability in pH 2.0 simulated gastric fluid assessed as compound degradation to beta-lactam ring open products at 1 uM after 60 mins by LC-MS/MS method; assay type: ADME; details: read-out: Drug degradation
Summary of the method: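 Incubation was in simulated gastric fluid (SGF, pH 2.0) for 60 min, with loss to the β-lactam ring-opened product measured by LC-MS/MS.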

[2] = test system: Rattus norvegicus; assay: AUC (0 to 8 hrs) in fasted Sprague-Dawley rat assessed as ertapenem level at 10 mg/kg dosed through intraduodenal route by LC-MS/MS method; assay type: ADME, organism-based, Plasma; set-up: time < 8 hr, dose 10 mg/kg, route intraduodenal; details: in vivo, other
Summary of the method: (§1)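 Prodrugs were given intraduodenally to bypass stomach acid. Plasma was sampled at intervals over 8 h, and parent prodrug, the two monoester metabolites and ertapenem were quantified by LC-MS/MS. The lower limit of quantitation was 5 nM. AUC(0–8) was used, and it differed from AUC(0–∞) by ±20%. Vehicles were 30% Captisol or 0.5% methylcellulose, as solution or suspension depending on compound.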

[3] = test system: Rattus norvegicus; assay: Oral bioavailability in fasted Sprague-Dawley rat assessed as ertapenem level at 10 mg/kg dosed through intraduodenal route by LC-MS/MS method; assay type: ADME, organism-based; details: in vivo
Summary of the method: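 After intraduodenal dosing, plasma over 8 h was analysed by LC-MS/MS. Bioavailability was calculated as dose-normalized AUC of ertapenem formed from the prodrug divided by dose-normalized AUC of ertapenem dosed iv. Vehicle was 30% Captisol or 0.5% methylcellulose.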

[4] = Stability in pH 6.5 simulated gastrointestinal fluid assessed as compound remaining at 50 uM after 3 hrs by LC-MS/MS method; assay type: ADME; details: read-out: Stability
Summary of the method: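 Compounds at 50 μM were incubated in fasted-state simulated intestinal fluid (FaSSIF, pH 6.5) for over 3 h. Percent remaining was determined by LC-MS/MS.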

[5] = test system: Canis familiaris; assay: AUC (0 to 8 hrs) in fasted Beagle dog assessed as ertapenem level at 1 mg/kg, iv by LC-MS/MS method; assay type: ADME, organism-based, Canis lupus familiaris, Plasma; set-up: time < 8 hr, dose 1 mg/kg, route intravenous; details: in vivo
[6] = Stability in pH 7.4 phosphate buffer assessed as compound remaining at 50 uM after 3 hrs by LC-MS/MS method; assay type: physicochemical; details: read-out: Stability
[7] = AUC (0 to 8 hrs) in fasted Sprague-Dawley rat at 1 mg/kg, iv by LC-MS/MS method; assay type: ADME, organism-based; set-up: time < 8 hr, dose 1 mg/kg, route intravenous; details: plasma
[8] = Stability in human plasma assessed as compound remaining at 50 uM at 37 degC after 60 mins by LC-MS/MS method; assay type: ADME, cell-free; details: read-out: Stability
Summary of the method: (§2)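 Prodrugs were incubated in rat or human plasma for 60 min. Disappearance of prodrug and concomitant appearance of ertapenem were followed by LC-MS/MS, and in selected cases monoesters from partial hydrolysis were also monitored. Ertapenem itself was incubated the same way as a control.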

[9] = Stability in rat plasma assessed as compound remaining at 50 uM at 37 degC after 60 mins by LC-MS/MS method; assay type: ADME, cell-free; details: read-out: Stability; summary of the method: as §2
[10] = test system: Rattus norvegicus; assay: Oral bioavailability in fasted Sprague-Dawley rat assessed as ertapenem and monoetser metabolites level at 10 mg/kg dosed through intraduodenal route by LC-MS/MS method; assay type: ADME, organism-based; details: in vivo
Summary of the method: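 Total absorption followed intraduodenal dosing with LC-MS/MS of plasma over 8 h. It was calculated as the combined dose-normalized AUC of circulating parent prodrug, ertapenem and two monoesters, divided by dose-normalized AUC of ertapenem given iv. Vehicle was 30% Captisol or 0.5% methylcellulose.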

[11] = test system: Canis familiaris; assay: AUC (0 to 8 hrs) in fasted Beagle dog assessed as ertapenem level at 10 mg/kg dosed through intraduodenal route by LC-MS/MS method; assay type: ADME, organism-based, Canis lupus familiaris, Plasma; set-up: time < 8 hr, dose 10 mg/kg, route intraduodenal; details: in vivo, other; summary of the method: as §1

- degraded at 1 h, 1 µM [1]: > 25%
- AUC [2]: 0.5 µM·h
- F [3]: 0.7%
- remaining at 3 h, 50 µM [4]: > 95%
- AUC [5]: 8.9 µM·h
- remaining at 3 h, 50 µM [6]: > 95%
- AUC(0-t) at 8 h [7]: 7.8 µM·h
- remaining at 1 h, 50 µM [8]: 100%
- remaining at 1 h, 50 µM [9]: 100%
- F [10]: 0.7%
- AUC [11]: 1.4 µM·h
Compound: C[C@@H](O)[C@H]1C(=O)N2C(C(=O)[O-])=C(S[C@@H]3CN[C@H](C(=O)Nc4cccc(C(=O)O)c4)C3)[C@H](C)[C@H]12.O.[Na+]
